# From publication PMC8930943 (Clinical Drug Investigation, 2022)
# “And” between values parts separate entries of the source, which are not always exact repeats. Identical values can stand only once. “Also recorded” adds a separate entry of the source. Like-named read-outs stand apart in the source and are kept apart here.
# How the values were obtained:
# [1] = cited from earlier work
# Study 1 = assay type: in vivo, human
# Study 2 = assay type: in vivo, human
# [2] = single oral 45 mg dose of [14C] radiolabeled dacomitinib; cited from earlier work
# [3] = Assessment of safety and tolerability in Study 1 and Study 2; assay type: in vivo, human
# Summary of the method: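 Single 30 mg oral dose given after a >8-h fast with 180 mL (Study 1) or 240 mL (Study 2) water. Safety was assessed from AEs, laboratory abnormalities, physical examination, vital signs and 12-lead ECGs taken after 10-min supine rest. ECG times: Study 1 at screening, predose, 6, 48 and 264 h; Study 2 at screening, predose, 6 h, 144 h and follow-up. Participants stayed in-house to 144 h, with follow-up on Days 8–10 and 12.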
# human plasma proteins = details: independent of drug concentrations from 250 to 1000 ng/mL; cited from earlier work
# [4] = cited from earlier work; remark: listed apart in the source
# [5] = mild hepatic impairment, single oral dacomitinib 30 mg
# [6] = Study 2, severe hepatic impairment
# [7] = severe hepatic impairment, single oral dacomitinib 30 mg
# [8] = Study 1 and Study 2, single oral dose of 30 mg
smiles,measurement,setting,value
COc1cc2ncnc(Nc3ccc(F)c(Cl)c3)c2cc1NC(=O)/C=C/CN1CCCCC1 [Dacomitinib],correlation of concentrations with changes in corrected QT interval,[1],not found to correlate
same,"adjusted GMR for Cmax,u (90% CI)","Study 1; Study 1, mild hepatic impairment vs normal hepatic function, printed as ratio",1.00 (90% CI 0.69–1.44)
same,AUCinf and Cmax compared with normal hepatic function,"Study 1; Study 1, mild hepatic impairment, single oral dacomitinib 30 mg",unchanged; also recorded: similar
same,AUCinf decrease compared with normal hepatic function,Study 1; [5],6%
same,Cmax increase compared with normal hepatic function,Study 1; [5],3%
same,Cmax decrease compared with normal hepatic function,"Study 1; moderate hepatic impairment, single oral dacomitinib 30 mg",20%
same,"AUCinf,u increase compared with normal hepatic function",Study 2; [6],32%
same,"Cmax,u increase compared with normal hepatic function",Study 2; [6],approximately 69%
same,"adjusted GMR for Cmax,u (90% CI)","Study 2; Study 2, severe hepatic impairment vs normal hepatic function, printed as ratio",1.69 [90% CI 1.08–2.63]
same,AUCinf increase compared with normal hepatic function,Study 2; [7],4% and 4.4%
same,radioactivity recovered in feces,[2],79%
same,radioactivity recovered in feces as dacomitinib,[2],20%
same,radioactivity recovered in urine,[2],3%
same,radioactivity recovered in urine as dacomitinib,[2],< 1%
same,AEs reported,"[3]; Study 1, normal hepatic function or mild hepatic impairment groups",no AEs were reported
same,"serious AEs, discontinuations, treatment-related deaths",[3]; [8],"no serious AEs, discontinuations due to study treatment, or treatment-related deaths"
same,"vital signs, laboratory values, ECG measurements",[3]; [8],No clinically significant changes
same,AEs reported,"[3]; Study 2, normal hepatic function or severe hepatic impairment groups",no AEs were reported
same,tolerability,"[3]; single oral dose of 30 mg, healthy participants and participants with mild, moderate, or severe hepatic impairment",well tolerated
same,in vitro binding to human plasma proteins,human plasma proteins,approximately 98%
"O=C(/C=C/CN1CCCCC1)Nc1cc2c(Nc3ccc(F)c(Cl)c3)ncnc2cc1O [PF-05199265, O-desmethyl dacomitinib]",AUCinf decrease compared with normal liver function,Study 2; [7],19%
same,Cmax decrease compared with normal liver function,Study 2; [7],66%
C=CC(=O)Nc1cc(Nc2nccc(-c3cn(C)c4ccccc34)n2)c(OC)cc1N(C)CCN(C)C [osimertinib],decrease in AUC versus normal hepatic function,[4]; cancer patients with mild hepatic impairment (n = 7),63%
same,decrease in AUC versus normal hepatic function,[4]; cancer patients with moderate hepatic impairment (n = 5),68%
